Test results taken from ChEMBL document CHEMBL1208666, “Novel 6,8-dibromo-4(3H)quinazolinone derivatives of anti-bacterial and anti-fungal activities” (2010).
Converted amounts (≈) assume the structure as drawn. The source made the active and inactive calls. No cut-off for these calls is given here.

Key:
Listeria monocytogenes [1] = assay: Antibacterial activity against Listeria monocytogenes after 24 hrs by agar streak dilution method; format: functional
Outline: (§1)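 Agar streak dilution on Mueller Hinton agar. Compound stock in DMSO was added in graded amounts to molten sterile agar at 40–50 °C. This was poured 3–4 mm deep and left to solidify. Bacterial suspension of about 10^5 cfu/ml was applied to the serially diluted plates. Plates were incubated at 37 °C for 24 h to read the MIC. Strains were food-poisoning isolates from animal byproducts.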

Escherichia coli [2] = assay: Antibacterial activity against Escherichia coli O157 at 100 ug/ml after 24 hrs by paper disc diffusion technique; format: functional; details: O157, 24 h, read-out: IZ
Salmonella typhimurium [3] = assay: Antibacterial activity against Salmonella Typhimurium at 100 ug/ml after 24 hrs by paper disc diffusion technique; format: functional, Salmonella enterica subsp. enterica serovar Typhimurium; details: Salmonella enterica, read-out: IZ
Outline: (§2)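 Paper disc diffusion on Mueller Hinton agar, autoclaved at 120 °C for 30 min. Medium at 40–50 °C was seeded at 1 ml/100 ml with a 10^5 cfu/ml suspension matched to 0.9 McFarland. It was poured 3–4 mm deep, and discs with compound in DMSO were laid on it. Plates were pre-incubated 1 h at room temperature, then 37 °C for 24 h. The inhibition zone was measured.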

Salmonella typhimurium [4] = assay: Antibacterial activity against Salmonella Typhimurium after 24 hrs by agar streak dilution method; format: functional, Salmonella enterica subsp. enterica serovar Typhimurium; details: Salmonella enterica; outline: as §1
Aspergillus flavus [5] = assay: Antifungal activity against Aspergillus flavus after 48 hrs by agar streak dilution method; format: functional
Outline: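 Fungal MIC by agar streak dilution on Sabouraud dextrose agar. Compound stock in DMSO was added in graded amounts to molten sterile medium at 40–50 °C. This was poured 3–4 mm deep and left to solidify. Fungal suspension of about 10^5 cfu/ml was applied to the serially diluted plates. Plates were incubated at 37 °C for 48 h.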

Pseudomonas aeruginosa [6] = assay: Antibacterial activity against Pseudomonas aeruginosa at 100 ug/ml after 24 hrs by paper disc diffusion technique; format: functional; details: read-out: IZ; outline: as §2
Candida albicans = assay: Antifungal activity against Candida albicans at 100 ug/ml after 48 hrs by paper disc diffusion technique; format: functional
Outline: (§3)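 Paper disc diffusion on Sabouraud dextrose agar, autoclaved at 120 °C for 30 min. Medium at 40–50 °C was seeded at 1 ml/100 ml with a 10^5 cfu/ml fungal suspension matched to 0.9 McFarland. It was poured 3–4 mm deep, and compound discs in DMSO were applied. Plates were pre-incubated 1 h at room temperature, then 28 °C for 48 h. The inhibition zone was recorded.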

Aspergillus flavus [7] = assay: Antifungal activity against Aspergillus flavus at 100 ug/ml after 48 hrs by paper disc diffusion technique; format: functional; details: for zone of inhibition at 100 µg/mL: read-out: IZ; outline: as §3
Escherichia coli [8] = assay: Antibacterial activity against Escherichia coli O157 after 24 hrs by agar streak dilution method; format: functional; details: O157, 24 h
Pseudomonas aeruginosa [9] = assay: Antibacterial activity against Pseudomonas aeruginosa after 24 hrs by agar streak dilution method; format: functional; outline: as §1
Staphylococcus aureus [10] = assay: Antibacterial activity against Staphylococcus aureus at 100 ug/ml after 24 hrs by paper disc diffusion technique; format: functional; details: read-out: IZ; outline: as §2
Listeria monocytogenes [11] = assay: Antibacterial activity against Listeria monocytogenes at 100 ug/ml after 24 hrs by paper disc diffusion technique; format: functional; details: read-out: IZ; outline: as §2
Bacillus cereus [12] = assay: Antibacterial activity against Bacillus cereus at 100 ug/ml after 24 hrs by paper disc diffusion technique; format: functional; details: read-out: IZ; outline: as §2
Staphylococcus aureus [13] = assay: Antibacterial activity against Staphylococcus aureus after 24 hrs by agar streak dilution method; format: functional; outline: as §1
Bacillus cereus [14] = assay: Antibacterial activity against Bacillus cereus after 24 hrs by agar streak dilution method; format: functional; outline: as §1

| Structure (SMILES) | MIC (Listeria monocytogenes [1]) | zone of inhibition at 100 µg/mL (Escherichia coli [2]) | zone of inhibition at 100 µg/mL (Salmonella typhimurium [3]) | MIC (Salmonella typhimurium [4]) | MIC (Aspergillus flavus [5]) | zone of inhibition at 100 µg/mL (Pseudomonas aeruginosa [6]) | inhibition zone (IZ) (Candida albicans) | zone of inhibition at 100 µg/mL (Aspergillus flavus [7]) | MIC (Escherichia coli [8]) | MIC (Pseudomonas aeruginosa [9]) | zone of inhibition at 100 µg/mL (Staphylococcus aureus [10]) | zone of inhibition at 100 µg/mL (Listeria monocytogenes [11]) | zone of inhibition at 100 µg/mL (Bacillus cereus [12]) | MIC (Staphylococcus aureus [13]) | MIC (Bacillus cereus [14]) | inhibition zone (IZ) (Aspergillus flavus [7]) |
| --- | --- | --- | --- | --- | --- | --- | --- | --- | --- | --- | --- | --- | --- | --- | --- | --- |
| CCOC(=O)c1ccc(-n2c(-c3ccccc3)nc3c(Br)cc(Br)cc3c2=O)cc1 | 25 µg/mL (≈ 47.3 µM) | 11 mm | 16 mm | 3.12 µg/mL (≈ 5.92 µM) | 25 µg/mL (≈ 47.3 µM) | 12 mm | inactive | 10 mm | 50 µg/mL (≈ 94.7 µM) | 50 µg/mL (≈ 94.7 µM) | 17 mm | 14 mm | 9 mm | 1.56 µg/mL (≈ 2.95 µM) | 50 µg/mL (≈ 94.7 µM) | – |
| O=C(O)c1cn(C2CC2)c2cc(N3CCNCC3)c(F)cc2c1=O [CIPROFLOXACIN] | 1.56 µg/mL (≈ 4.71 µM) | 18 mm | 20 mm | 0.39 µg/mL (≈ 1.18 µM) | – | 19 mm | – | – | – | 0.78 µg/mL (≈ 2.35 µM) | 18 mm | 17 mm | 20 mm | 1.56 µg/mL (≈ 4.71 µM) | 0.39 µg/mL (≈ 1.18 µM) | – |
| O=C(N/N=C/c1ccc(Cl)cc1)c1ccc(-n2c(-c3ccccc3)nc3c(Br)cc(Br)cc3c2=O)cc1 | 30 µg/mL (≈ 47.1 µM) | 12 mm | 10 mm | > 50 µg/mL | 12.5 µg/mL (≈ 19.6 µM) | 12 mm | inactive | 16 mm | 20 µg/mL (≈ 31.4 µM) | 20 µg/mL (≈ 31.4 µM) | 12 mm | 14 mm | 16 mm | 25 µg/mL (≈ 39.3 µM) | 5.5 µg/mL (≈ 8.64 µM) | – |
| O=C(NN1C(=O)CSC1c1ccccc1O)c1ccc(-n2c(-c3ccccc3)nc3c(Br)cc(Br)cc3c2=O)cc1 (configuration not stated) | 15 µg/mL (≈ 21.7 µM) | 13 mm | 12 mm | 50 µg/mL (≈ 72.2 µM) | – | 12 mm | inactive | – | 30 µg/mL (≈ 43.3 µM) | 35 µg/mL (≈ 50.5 µM) | 11 mm | 15 mm | 9 mm | 45 µg/mL (≈ 65 µM) | > 50 µg/mL | inactive |
| Cc1ccc(/C=N/NC(=O)c2ccc(-n3c(-c4ccccc4)nc4c(Br)cc(Br)cc4c3=O)cc2)cc1 | 30 µg/mL (≈ 48.7 µM) | 11 mm | 15 mm | 5 µg/mL (≈ 8.11 µM) | 20 µg/mL (≈ 32.5 µM) | 15 mm | inactive | 12 mm | 40 µg/mL (≈ 64.9 µM) | 2.5 µg/mL (≈ 4.06 µM) | 12 mm | 13 mm | 11 mm | 25 µg/mL (≈ 40.6 µM) | 35 µg/mL (≈ 56.8 µM) | – |
| O=C(NN1C(=O)CSC1c1ccccc1)c1ccc(-n2c(-c3ccccc3)nc3c(Br)cc(Br)cc3c2=O)cc1 (configuration not stated) | 32 µg/mL (≈ 47.3 µM) | 10 mm | 16 mm | 4.1 µg/mL (≈ 6.06 µM) | – | 12 mm | inactive | – | > 50 µg/mL | 35 µg/mL (≈ 51.7 µM) | 12 mm | 13 mm | 9 mm | 25 µg/mL (≈ 37 µM) | 50 µg/mL (≈ 73.9 µM) | inactive |
| O=C1CC(=O)N(C(=O)c2ccc(-n3c(-c4ccccc4)nc4c(Br)cc(Br)cc4c3=O)cc2)N1 | > 50 µg/mL | – | 12 mm | 50 µg/mL (≈ 85.9 µM) | 1.9 µg/mL (≈ 3.26 µM) | 11 mm | inactive | 18 mm | – | > 50 µg/mL | 9 mm | 10 mm | 10 mm | > 50 µg/mL | > 50 µg/mL | – |
